OXTR ag = human OXTR agonists, primary screen, fluorescence, CHO-OTR cells, Fluo-8 calcium | 0.32% of 320,000 active | Fluo-8 calcium fluorescence; normalized: DMSO 0%, oxytocin 100% | activation, % at 3 µM;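 active = activation above the mean of all tested compounds plus 3 SD, cutoff set per screening run, cut at about 20% in these data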;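 note: peak over basal fluorescence ratio from a 100 s FLIPR kinetic read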
TAAR1 antag = human TAAR1 antagonists, primary screen, Fluo-8 calcium fluorescence, CHO RD-HGA16 cells | Trace amine-associated receptor 1 (Homo sapiens), Q96RJ0 | 1.5% of 360,000 active | inhibition, % at 3 µM | antagonist | AID 624466, 2012;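 active = inhibition above a per-plate cutoff, the mean inhibition of test compounds on that plate plus 3 SD, cut at about 49% in these data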;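 note: 0% = DMSO plus EC80 beta-PEA response and 100% = DMSO alone without agonist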
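Assay system: RD-HGA16 CHO cells with stable hTAAR1 and Gα16 / Reagent: EC80 β-phenethylamine stimulus / Doses: 3 µM, single point / Timing: dye loading 75 min at 37 °C, then 30 min room temperature / Measured by: Fluo-8 intracellular calcium dye fluorescence, real-time kinetic reads / Controls: vehicle wells and EC80 agonist wells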
OXTR potentiator = human OXTR potentiators, primary screen, fluorescence, CHO-OTR cells, Fluo-8 calcium; Oxytocin receptor (Homo sapiens), P30559; Fluo-8 calcium fluorescence, potentiator mode; 0% = oxytocin EC15, 100% = EC100; activation, % at 3 µM; 0.061% of 320,000 active; AID 2445, 2010;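 active = activation above that plate's cutoff, the mean activation of tested compounds plus 3 SD, cut at about 6.6% in these data, passing the limit was not always enough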;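 note: 100% uses oxytocin at 75 nM as the full agonist control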
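Replication – single well per compound, singlicate · Assay system – CHO cell line stably expressing human OTR · Timing – 6 min pre-incubation, 100 s read · Measure – normalized max/min fluorescence ratio, % activation · Doses – 3.0 µM, one dose · Detection – Fluo-8 calcium dye fluorescence · Probe or stimulus – oxytocin near EC15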
TAAR1 agonist = human TAAR1 agonists, primary screen, Fluo-8 calcium fluorescence, CHO RD-HGA16 cells. activation, % at 3 µM. vehicle wells 0%, saturating PEA agonist 100%. 0.99% of 360,000 active. Trace amine-associated receptor 1 (Homo sapiens), Q96RJ0. AID 624467, 2012;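 active = activation above the mean activation of all test compounds in the run plus 3 SD, cut at about 38% in these data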
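System: CHO-derived RD-HGA16 cells with stable Gα16 and human TAAR1 / Times: 17-24 h plating, Fluo-8 75 min 37 °C, 30 min RT / Technique: calcium-sensitive Fluo-8 signal, excitation 470-495, emission 515-575 nm / Measure: % activation relative to PEA EC100 response / Benchmarks: DMSO and PEA EC100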
V1aR counter = agonists of human V1a receptor, primary screen, counter-screen for OXTR agonist project, fluorescence, CHO-V1R cells; AID 2797, 2010; Vasopressin V1a receptor (Homo sapiens), P37288; 0.25% of 320,000 active; activation, % at 3 µM; Fluo-8 calcium fluorescence, agonist mode; 0% DMSO, 100% 3 nM vasopressin;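 active = activation above the mean activation of all tested compounds plus 3 SD, per screening run, cut at about 20% in these data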;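 note: signal is peak over basal fluorescence ratio across a 100 second FLIPR read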
Target sequence (P37288 whole entry, looked up): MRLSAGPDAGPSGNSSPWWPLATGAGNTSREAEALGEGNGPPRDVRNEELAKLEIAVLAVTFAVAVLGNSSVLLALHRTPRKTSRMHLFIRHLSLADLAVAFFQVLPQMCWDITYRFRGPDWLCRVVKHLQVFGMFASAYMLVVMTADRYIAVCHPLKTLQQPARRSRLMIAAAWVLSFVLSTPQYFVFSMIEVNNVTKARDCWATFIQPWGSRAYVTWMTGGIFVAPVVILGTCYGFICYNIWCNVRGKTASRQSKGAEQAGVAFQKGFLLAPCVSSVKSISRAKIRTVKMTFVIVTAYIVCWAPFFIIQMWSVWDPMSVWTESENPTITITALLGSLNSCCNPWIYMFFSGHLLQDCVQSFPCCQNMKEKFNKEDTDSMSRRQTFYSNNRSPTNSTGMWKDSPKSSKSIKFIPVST
TAAR1 ag conf = human TAAR1 agonists, retest of hits, confirmation, Fluo-8 calcium fluorescence, CHO RD-HGA16 cells; shares compounds with TAAR1 agonist; scaled: DMSO 0%, maximal phenethylamine 100%; activation, % at 3 µM; 82% of 2,400 active; AID 651783, 2012;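 active = activation above a cutoff set at the run's mean compound activation plus 3 SD, cut at about 39% in these data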
Ga16 ag counter = nonselective calcium mobilization agonists, CHO-Ga16 cells, counter-screen for hTAAR1 agonist project, cell-based, fluorescence, CHO-Ga16 parental line | shares compounds with TAAR1 agonist | 50% of 2,400 active | Fluo-8 calcium fluorescence; normalized to maximal ATP response, DMSO zero | activation, % at 3 µM;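 active = activation above the run cutoff, the mean activation over all tested wells plus 3 SD, cut at about 12% in these data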;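 note: 0% = DMSO wells and 100% = maximal ATP response on the peak over basal ratio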
TAAR1 desensitize = TAAR1 desensitization by agonist hits, confirmation, counter-screen for TAAR1 agonist project, cell-based, fluorescence, tachyphylaxis; AID 651951, 2012; 46% of 2,400 active; inhibition, % at 3 µM; shares compounds with TAAR1 agonist; CHO RD-HGA16 hTAAR1, Fluo-8 calcium, beta-PEA response inhibition;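 active = inhibition above the run cutoff, the mean inhibition of all test compounds plus 3 SD, cut at about 49% in these data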;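 note: beta-PEA stimulus applied at its EC80; loss of beta-PEA calcium signal after compound pretreatment read as receptor desensitization; 0% = DMSO with beta-PEA at EC80 and 100% = DMSO alone without agonist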
Ga16 antag count = inhibition of ATP-evoked calcium response in CHO-Ga16 cells, counter-screen for TAAR1 agonist project, cell-based, fluorescence; inhibition, % at 3 µM; 39% of 2,400 active; CHO-Ga16 ATP-induced calcium, Fluo-8 fluorescence; shares compounds with TAAR1 agonist;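 active = inhibition above the plate's mean compound inhibition plus 3 SD, computed per plate, cut at about 22% in these data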;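 note: 0% = EC80 ATP with DMSO and 100% = DMSO wells without ATP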
Active calls of the source: *; nt = not tested or not shown. Rows were chosen to be rich in hits. Some 2.3% of all compounds tested hit in one or more screens of this group.

SMILES | OXTR ag | TAAR1 antag | OXTR potentiator | TAAR1 agonist | V1aR counter | TAAR1 ag conf | Ga16 ag counter | TAAR1 desensitize | Ga16 antag count
Cn1ccnc1C1CCCCN1C(=O)c1cc(COc2ccc(F)cc2F)on1 (centres undefined) | 5.8 | -16.5 | -3.0 | 56.2* | 0.8 | 7.7 | 3.0 | 12.6 | 8.3
CSCCC(NS(=O)(=O)c1cccc(C(F)(F)F)c1)C(=O)N(C)Cc1ccc2c(c1)OCCO2 (centres undefined) | 0.6 | 37.4 | -8.8 | 7.4 | 5.7 | nt | nt | nt | nt
COC(=O)c1nc[nH]c1[N+](=O)[O-] | nt | -10.5 | nt | 3.3 | nt | nt | nt | nt | nt
Oc1c(C(c2ccc(F)cc2)N2CCc3ccccc3C2)sc2ncnn12 (centres undefined) | -1.1 | nt | -3.5 | nt | 1.9 | nt | 7.0 | nt | 12.9
CCCCN(C)C1=CC2=CC(=C(C#N)C#N)CCC2CC1 (centres undefined) | 771.0* | 107.9* | -23.0 | 992.4* | 872.5* | 762.6* | 872.4* | 106.3* | 102.9*
COC(=O)C(C(=O)OC)C(C[N+](=O)[O-])c1ccc(O)c(OC)c1 (centres undefined) | 0.9 | -22.5 | -12.1 | 0.5 | 0.6 | nt | nt | nt | nt
O=C(Nc1cc(Cl)cc(Cl)c1)C1CC(=O)N(C2CCCC2)C1 (centres undefined) | 3.8 | 30.5 | -13.9 | 4.8 | 3.2 | nt | nt | nt | nt
Cc1ccc(C(=O)NC(=S)NNC(=O)c2ccccc2)cc1 | 82.3* | 102.5* | -23.1 | 152.6* | 88.8* | 122.8* | 98.5* | 96.9* | 68.7*
O=C(O)c1cccc(NC(=S)NC(=O)c2ccc3ccccc3c2)c1 | 7.6 | 6.9 | -6.5 | 72.8* | 10.1 | 32.7 | 30.8* | 15.0 | 9.6
Cn1c(=O)c2sccc2n(Cc2ccccc2)c1=O | 1.2 | 2.1 | 3.6 | 1.8 | 3.6 | nt | nt | nt | nt
O=[N+]([O-])c1cc(/C=N/n2c(-c3ccncc3)n[nH]c2=S)ccc1Cl | 0.3 | -11.6 | -12.8 | 51.9* | -0.2 | 98.0* | 19.5* | 28.9 | -7.5
O=C(NC1CCN(S(=O)(=O)c2cccc(F)c2)CC1)c1cccc(F)c1 | nt | -20.1 | nt | -1.3 | nt | nt | nt | nt | nt
CCOC(=O)[C@]12CCC=C1N(Cc1cccc3ccccc13)C(=O)[C@H](CC(=O)NCCc1ccccc1OC)C2 | nt | 34.6 | nt | 55.1* | nt | 69.9* | 1.2 | 45.9 | 14.3
CC(C)n1cc(CN2CCC(C(=O)Nc3cccc(-c4cccc(Cl)c4)c3)CC2)cn1 | 7.6 | -11.3 | -8.7 | 59.7* | 6.9 | 56.0* | 27.4* | 44.2 | 31.8*
O=C1CSC(c2cccs2)N1c1nncs1 (centres undefined) | nt | -5.9 | nt | -1.0 | nt | nt | nt | nt | nt
CC(C)c1ccc(NC(=O)Nc2nc(C(N)C(C)C)cs2)cc1 (centres undefined) | nt | 27.9 | nt | 29.1 | nt | nt | nt | nt | nt
O=C1OC(N2CCN(C(=O)c3ccco3)CC2)c2ccccc21 (centres undefined) | 0.1 | 10.9 | -3.6 | 51.6* | 0.4 | 65.5* | 0.4 | 16.6 | 8.2
COc1ccc(Cn2c(-c3ccc(C)cc3)nc3c(c(=O)c4ccccc4n3C)c2=O)cc1 | -1.6 | 57.8* | -12.7 | 91.5* | 1.2 | 84.9* | 52.9* | 67.9* | 41.7*

Screening data (PubChem BioAssay)
